Reference: ChEMBL document CHEMBL1124127, “Central dopaminergic and 5-hydroxytryptaminergic effects of C3-methylated derivatives of 8-hydroxy-2-(di-n-propylamino)tetralin” (J Med Chem, 1988)

What was measured:
Rattus norvegicus [1] = experiment: Effect on in vivo accumulation of dopamine(DA) was measured in rat limbic system at 48(Micromol/kg) dose; type: functional
Method in brief: (§1)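 Non-reserpinized rats got the test drug sc in the neck (5 mL/kg) 60 min before death, and NSD 1015 (573 µmol/kg ip) 30 min before death. After decapitation, the limbic system was dissected on ice, frozen and homogenized in 0.1 M perchloric acid with α-methyl-DOPA internal standard. DA was measured by ion-pair reversed-phase HPLC with electrochemical detection. Data are mean ± SEM (controls n=17-19, treated 3-7), analysed by ANOVA/Dunnett.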

Rattus norvegicus [2] = experiment: Effect on in vivo accumulation of DOPA was measured in rat limbic system at 48(Micromol/kg) dose; type: functional
Method in brief: (§2)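 Rats not pretreated with reserpine received test drug (hydrochloride or hydrobromide salt) sc in the neck region 60 min before death. NSD 1015 decarboxylase inhibitor (100 mg/kg, i.e., 573 μmol/kg, ip) was given 30 min before decapitation. Brain was dissected on ice. Tissue was homogenized in 0.1 M perchloric acid with α-methyl-DOPA internal standard. Analytes were quantified by ion-pair reversed-phase HPLC-electrochemical detection. Values are means ± SEM, n = 3-7 per treated group.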

Rattus norvegicus [3] = experiment: Effect on in vivo accumulation of […] was measured in rat corpus striatum at 48(Micromol/kg) dose; type: functional; method in brief: as §2
Rattus norvegicus [4] = experiment: Effect on in vivo accumulation of 5-HTP was measured in rat corpus striatum at 48(umol/kg) dose; type: functional; method in brief: as §2
Rattus norvegicus [5] = experiment: Effect on in vivo accumulation of 5-HTP was measured in rat limbic system at 48(Micromol/kg) dose; type: functional; method in brief: as §2
Rattus norvegicus [6] = experiment: Effect on in vivo accumulation of DOPA was measured in rat corpus striatum at 48(Micromol/kg) dose; type: functional; method in brief: as §2
[7] = biological target: T1, 5-hydroxytryptamine receptor 1A (Rattus norvegicus, UniProt P19327); experiment: (§3) In vitro Inhibitory activity tested at 5-hydroxytryptamine 1A receptor binding site in rat; type: functional
T1 sequence (P19327 whole entry): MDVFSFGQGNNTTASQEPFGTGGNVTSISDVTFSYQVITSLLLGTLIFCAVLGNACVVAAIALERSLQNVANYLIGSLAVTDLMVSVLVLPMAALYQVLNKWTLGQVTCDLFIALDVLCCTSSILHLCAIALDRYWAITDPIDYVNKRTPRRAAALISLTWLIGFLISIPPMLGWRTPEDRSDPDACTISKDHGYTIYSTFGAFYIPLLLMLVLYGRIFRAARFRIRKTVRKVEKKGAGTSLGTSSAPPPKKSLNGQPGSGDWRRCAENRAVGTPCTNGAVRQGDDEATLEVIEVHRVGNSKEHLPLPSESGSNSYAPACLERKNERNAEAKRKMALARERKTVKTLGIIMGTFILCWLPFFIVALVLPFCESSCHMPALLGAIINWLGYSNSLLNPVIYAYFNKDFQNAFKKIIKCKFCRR
Method in brief: (§4)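 Competition binding used rat brain membranes washed in 50 mM Tris-HCl pH 7.4, preincubated 10 min at 37 °C to remove 5-HT, and used at 10 mg wet tissue/mL. Assay: 1 nM [3H]-8-OH-DPAT, 3 mM CaCl2, 100 µM pargyline, 15 min at 37 °C, then filtration on PEI-treated filters. Nonspecific binding was set with 10 µM 5-HT. IC50 came from four-parameter logistic regression, mean ± SEM of N experiments.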

Rattus norvegicus [8] = experiment: Effect on in vivo accumulation of dopamine(DA) was measured in rat limbic system at 50(Micromol/kg) dose; type: functional; method in brief: as §1
Rattus norvegicus [9] = experiment: Effect on in vivo accumulation of DOPA was measured in rat limbic system at 50(Micromol/kg) dose; type: functional; method in brief: as §2
Rattus norvegicus [10] = experiment: Effect on in vivo accumulation of […] was measured in rat corpus striatum at 50(Micromol/kg) dose; type: functional; method in brief: as §2
Rattus norvegicus [11] = experiment: Effect on in vivo accumulation of 5-HTP was measured in rat corpus striatum at 50(umol/kg) dose; type: functional; method in brief: as §2
Rattus norvegicus [12] = experiment: Effect on in vivo accumulation of 5-HTP was measured in rat limbic system at 50(Micromol/kg) dose; type: functional; method in brief: as §2
Rattus norvegicus [13] = experiment: Effect on in vivo accumulation of DOPA was measured in rat corpus striatum at 50(Micromol/kg) dose; type: functional; method in brief: as §2
Rattus norvegicus [14] = experiment: Effect on in vivo accumulation of […] was measured in rat corpus striatum at 66(Micromol/kg) dose; type: functional; method in brief: as §2
Rattus norvegicus [15] = experiment: Effect on in vivo accumulation of dopamine(DA) was measured in rat limbic system at 66(Micromol/kg) dose; type: functional; method in brief: as §1
Rattus norvegicus [16] = experiment: Effect on in vivo accumulation of DOPA was measured in rat limbic system at 66(Micromol/kg) dose; type: functional; method in brief: as §2
Rattus norvegicus [17] = experiment: Effect on in vivo accumulation of 5-HTP was measured in rat corpus striatum at 66(umol/kg) dose; type: functional; method in brief: as §2
Rattus norvegicus [18] = experiment: Effect on in vivo accumulation of 5-HTP was measured in rat limbic system at 66(Micromol/kg) dose; type: functional; method in brief: as §2
Rattus norvegicus [19] = experiment: Effect on in vivo accumulation of DOPA was measured in rat corpus striatum at 66(Micromol/kg) dose; type: functional; method in brief: as §2
Rattus norvegicus [20] = experiment: Effect on in vivo accumulation of […] was measured in rat corpus striatum at 59(Micromol/kg) dose; type: functional; method in brief: as §2
Rattus norvegicus [21] = experiment: Effect on in vivo accumulation of dopamine(DA) was measured in rat limbic system at 59(Micromol/kg) dose; type: functional; method in brief: as §1
Rattus norvegicus [22] = experiment: Effect on in vivo accumulation of DOPA was measured in rat limbic system at 59(Micromol/kg) dose; type: functional; method in brief: as §2
Rattus norvegicus [23] = experiment: Effect on in vivo accumulation of 5-HTP was measured in rat corpus striatum at 59(umol/kg) dose; type: functional; method in brief: as §2
Rattus norvegicus [24] = experiment: Effect on in vivo accumulation of 5-HTP was measured in rat limbic system at 59(Micromol/kg) dose; type: functional; method in brief: as §2
Rattus norvegicus [25] = experiment: Effect on in vivo accumulation of DOPA was measured in rat corpus striatum at 59(Micromol/kg) dose; type: functional; method in brief: as §2
[26] = biological target: T1, 5-hydroxytryptamine receptor 1A; experiment: as §3; method in brief: as §4
[27] = biological target: T1, 5-hydroxytryptamine receptor 1A; experiment: Inhibitory activity tested in vitro at 5-hydroxytryptamine 1A receptor binding site in rat; method in brief: as §4
Rattus norvegicus [28] = experiment: Effect on in vivo accumulation of dopamine(DA) was measured in rat limbic system at 5.9 (umol/kg) dose; type: functional; method in brief: as §1
Rattus norvegicus [29] = experiment: Effect on in vivo accumulation of DOPA was measured in rat limbic system at 5.9 (umol/kg) dose; type: functional; method in brief: as §2
Rattus norvegicus [30] = experiment: Effect on in vivo accumulation of […] was measured in rat corpus striatum at 5.9 (umol/kg) dose; type: functional; method in brief: as §2
Rattus norvegicus [31] = experiment: Effect on in vivo accumulation of 5-HTP was measured in rat corpus striatum at 5.9(umol/kg) dose; type: functional; method in brief: as §2
Rattus norvegicus [32] = experiment: Effect on in vivo accumulation of 5-HTP was measured in rat limbic system at 5.9 (umol/kg) dose; type: functional; method in brief: as §2
Rattus norvegicus [33] = experiment: Effect on in vivo accumulation of DOPA was measured in rat corpus striatum at 5.9 (umol/kg) dose; type: functional; method in brief: as §2

CCCN(CCC)[C@H]1Cc2c(cccc2OC)C[C@@H]1C (racemic)
Activity (Rattus norvegicus [1]): 1225 ng/g
Activity (Rattus norvegicus [2]): 389 ng/g
Activity (Rattus norvegicus [3]): 5833 ng/g
Activity (Rattus norvegicus [4]): <61.3 ng/g
Activity (Rattus norvegicus [5]): 145 ng/g
Activity (Rattus norvegicus [6]): 979 ng/g

CCCN(CCC)[C@H]1Cc2c(O)cccc2C[C@H]1C (racemic) [listing 1 of 2 here]
IC50 [7]: 774 nM
Activity (Rattus norvegicus [8]): <678 ng/g
Activity (Rattus norvegicus [9]): 436 ng/g
Activity (Rattus norvegicus [10]): <2935 ng/g
Activity (Rattus norvegicus [11]): <57.8 ng/g
Activity (Rattus norvegicus [12]): 138 ng/g
Activity (Rattus norvegicus [13]): 1059 ng/g

CCCN(CCC)[C@H]1Cc2c(cccc2OC)C[C@H]1C (racemic)
Activity (Rattus norvegicus [1]): 1342 ng/g
Activity (Rattus norvegicus [2]): 414 ng/g
Activity (Rattus norvegicus [3]): 6465 ng/g
Activity (Rattus norvegicus [4]): 88.8 ng/g
Activity (Rattus norvegicus [5]): 141 ng/g
Activity (Rattus norvegicus [6]): 1078 ng/g

CCCN(CCC)[C@H]1Cc2c(O)cccc2CC1(C)C (racemic)
Activity (Rattus norvegicus [1]): 1125 ng/g
Activity (Rattus norvegicus [2]): 362 ng/g
Activity (Rattus norvegicus [3]): 5417 ng/g
Activity (Rattus norvegicus [4]): 90 ng/g
Activity (Rattus norvegicus [5]): 158 ng/g
Activity (Rattus norvegicus [6]): 982 ng/g

COc1cccc2c1C[C@H](N)[C@@H](C)C2 (racemic)
Activity (Rattus norvegicus [14]): <6863 ng/g
Activity (Rattus norvegicus [15]): 1243 ng/g
Activity (Rattus norvegicus [16]): 356 ng/g
Activity (Rattus norvegicus [17]): 90.2 ng/g
Activity (Rattus norvegicus [18]): <106 ng/g
Activity (Rattus norvegicus [19]): <823 ng/g

CCCN[C@H]1Cc2c(O)cccc2C[C@@H]1C (racemic)
Activity (Rattus norvegicus [20]): 5877 ng/g
Activity (Rattus norvegicus [21]): 1215 ng/g
Activity (Rattus norvegicus [22]): 400 ng/g
Activity (Rattus norvegicus [23]): 101 ng/g
Activity (Rattus norvegicus [24]): 155 ng/g
Activity (Rattus norvegicus [25]): 1047 ng/g

CCCN[C@H]1Cc2c(O)cccc2C[C@H]1C (racemic)
Activity (Rattus norvegicus [20]): 4530 ng/g
Activity (Rattus norvegicus [21]): 1058 ng/g
Activity (Rattus norvegicus [22]): <283 ng/g
Activity (Rattus norvegicus [23]): 69 ng/g
Activity (Rattus norvegicus [24]): <98.1 ng/g
Activity (Rattus norvegicus [25]): <633 ng/g

CCCN(CCC)[C@H]1Cc2c(O)cccc2C[C@H]1C (racemic) [listing 2 of 2 here]
IC50 [26]: 774 nM

CCCN(CCC)[C@H]1Cc2c(O)cccc2C[C@@H]1C (racemic; form 1)
IC50 [26]: 129 nM

CCCN(CCC)[C@H]1Cc2c(O)cccc2C[C@@H]1C (racemic; form 2)
IC50 [26]: 129 nM
Activity (Rattus norvegicus [8]): <775 ng/g
Activity (Rattus norvegicus [9]): 348 ng/g
Activity (Rattus norvegicus [10]): <3871 ng/g
Activity (Rattus norvegicus [11]): <27.1 ng/g
Activity (Rattus norvegicus [12]): <79.3 ng/g
Activity (Rattus norvegicus [13]): 792 ng/g

CCCN(CCC)[C@H]1Cc2c(O)cccc2C[C@H]1C (stereo in doubt; (+))
IC50 [27]: 2420 nM

CCCN(CCC)[C@H]1Cc2c(O)cccc2C[C@@H]1C (stereo in doubt; (+))
IC50 [27]: 60.5 nM

CCCN[C@H]1Cc2c(O)cccc2C[C@@H]1C (stereo in doubt; (+)-9)
Activity (Rattus norvegicus [20]): 4249 ng/g
Activity (Rattus norvegicus [21]): 1030 ng/g
Activity (Rattus norvegicus [22]): 426 ng/g
Activity (Rattus norvegicus [23]): <67.4 ng/g
Activity (Rattus norvegicus [24]): 125 ng/g
Activity (Rattus norvegicus [25]): 957 ng/g

CCCN[C@H]1Cc2c(O)cccc2C[C@H]1C (stereo in doubt; (+)-13)
Activity (Rattus norvegicus [20]): 5133 ng/g
Activity (Rattus norvegicus [28]): 1292 ng/g
Activity (Rattus norvegicus [21]): 1186 ng/g
Activity (Rattus norvegicus [29]): 365 ng/g
Activity (Rattus norvegicus [22]): <271 ng/g
Activity (Rattus norvegicus [30]): 5924 ng/g
Activity (Rattus norvegicus [31]): 104 ng/g
Activity (Rattus norvegicus [23]): 101 ng/g
Activity (Rattus norvegicus [32]): 131 ng/g
Activity (Rattus norvegicus [24]): 140 ng/g
Activity (Rattus norvegicus [33]): 1013 ng/g
Activity (Rattus norvegicus [25]): <525 ng/g

CCCN(CCC)[C@H]1Cc2c(O)cccc2C[C@H]1C (stereo in doubt; (+)-15)
IC50 [27]: 2420 nM
Activity (Rattus norvegicus [8]): <609 ng/g
Activity (Rattus norvegicus [9]): <507 ng/g
Activity (Rattus norvegicus [10]): <2758 ng/g
Activity (Rattus norvegicus [11]): 115 ng/g
Activity (Rattus norvegicus [12]): 197 ng/g
Activity (Rattus norvegicus [13]): 1157 ng/g

CCCN(CCC)[C@H]1Cc2c(O)cccc2C[C@H]1C (stereo in doubt; (-))
IC50 [27]: 486 nM

CCCN(CCC)[C@H]1Cc2c(O)cccc2C[C@@H]1C (stereo in doubt; (-))
IC50 [27]: 1680 nM

CCCN[C@H]1Cc2c(O)cccc2C[C@@H]1C (stereo in doubt; (-)-9)
Activity (Rattus norvegicus [20]): 5588 ng/g
Activity (Rattus norvegicus [21]): 975 ng/g
Activity (Rattus norvegicus [22]): <340 ng/g
Activity (Rattus norvegicus [23]): 105 ng/g
Activity (Rattus norvegicus [24]): 169 ng/g
Activity (Rattus norvegicus [25]): 978 ng/g

CCCN[C@H]1Cc2c(O)cccc2C[C@H]1C (stereo in doubt; (-)-13)
Activity (Rattus norvegicus [20]): 5365 ng/g
Activity (Rattus norvegicus [21]): 1148 ng/g
Activity (Rattus norvegicus [22]): 365 ng/g
Activity (Rattus norvegicus [23]): 103 ng/g
Activity (Rattus norvegicus [24]): 151 ng/g
Activity (Rattus norvegicus [25]): 932 ng/g
